The values that follow come from PubChem BioAssay.

Experiment [1] can be described thus: inhibitors of TNFa-induced NFkB p65 translocation, primary screen, imaging, HUVEC, MLSMR starter and 10KST1 sets (AID 438;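 active means inhibition above 20% together with a positive visual image hit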;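 further: compound added about 3h40 before a 20 min TNFalpha stimulation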;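 on inhibition: signal is the nuclear over cytoplasmic p65 intensity ratio per well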). The note with it: HUVEC TNFa-induced p65 nuclear translocation; cell count: measured here: nuclei count (cytotoxicity indicator), at 2.08 µM; inhibition: at 2 µM, stronger effect = higher value, 0% TNFa-plus-vehicle, 100% no-TNFa wells.
A short description of experiment [2]: endothelial E-selectin expression blockers – imaging, HUVEC, immunofluorescence, MLSMR starter and 10KST1 sets, primary screen (AID 487;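 active means visually confirmed hit in the image check and inhibition above 20%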;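 on inhibition: signal is fraction of cell area covered by stained E-selectin grains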;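 on nuclei count: 100% = median nuclei count of all wells on the same plate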). The settings on record: HUVEC TNFalpha-induced E-selectin immunofluorescence imaging, at 2 µM; inhibition: stronger effect = higher value; nuclei count: measured here: cell number, toxicity.
The nature of experiment [3]: Primary imaging screen for DUSP6 inhibitors that restore phospho-Erk in transfected HeLa cells, chemical complementation (AID 609;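 active means compounds giving at least 50% inhibition in the cell-based MKP-3 phosphatase rescue imaging test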;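 on inhibition: phospho-Erk level distribution per well compared with pooled transfected vehicle control wells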). The note with it: HeLa MKP-3 transfected, phospho-Erk imaging KS statistic, at 10 µM, cells stimulated with TPA for 15 min.
Experiment [4] has as its target Dual specificity protein phosphatase 6 (Homo sapiens) (UniProt Q16828). The experiment is described as above. The settings on record: HeLa MKP-3 transfected, phospho-Erk imaging KS statistic; at 10 µM; stronger effect = higher value; cells stimulated with TPA for 15 min.
In experiment [5] the target is Voltage-gated potassium channel subunit beta-2 (Rattus norvegicus) (UniProt P62483). The experiment can be described thus: inhibitors of rat Kvbeta2 reductase activity – biochemical, NADPH fluorescence, primary screen (AID 622;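 active means fluorescence slope higher than the sample average by over 3 SD, cut at about -0.22 in these data, passing the limit was not always enough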;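 further: slope of raw intensity against log time taken from 70 to 1610 s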). The settings on record: recombinant KvBeta, 4-cyanobenzaldehyde reduction, at 10 µM, stronger effect = higher value.
For experiment [6] the target is unchanged. Put plainly: enhancers of rat Kvbeta2 NADPH turnover – biochemical, NADPH fluorescence, primary screen (AID 623;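 active means NADPH fluorescence slope more negative than the mean of all samples by about 3 SD, 99.7% confidence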;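 further: fluorescence intensity change per second fitted from 20 to 320 s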). The settings on record: Recombinant KvBeta, NADPH fluorescence decrease slope, 10 min; at 10 µM; stronger effect = lower value.
In experiment [7] the target is Muscarinic acetylcholine receptor M4 (Homo sapiens) (UniProt P08173). The experiment can be described thus: M4-linked GIRK flux change, two-sided – cell-based, HEK293 M4/GIRK, thallium flux, BTC-AM, M4 allosteric agonist project, primary screen (AID 625;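 active means fluorescence slope after compound addition differing from the mean of all tested samples at 99.7% confidence, mostly higher but some lower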;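 further: thallium influx through GIRK channels coupled to M4 in HEK293 cells with BTC-AM dye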). The note with it: at 10 µM, actives lie on both sides. A digest of the protocol: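 System: HEK293 cells with M4 receptor and GIRK channels | Incubation: Cells overnight at 37 °C, BTC-AM loading 1 h, reads 2 min total | Technique: Kinetic BTC-AM fluorescence sampled at 1 Hz, 10 s pre-addition baseline | Measure: Post-addition slope, 15–24 s, of baseline-normalized fluorescence | Control set: Carbachol positive, DMSO negative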

A short description of experiment [8]: inhibitors of larval lipid processing in zebrafish, primary screen, whole organism, PED6 fluorescence, gall bladder and intestine (AID 686).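 Further: larvae 5 to 7 days old with five fish per well; signal comes from phospholipase A2 cleavage of quenched PED6 carried via bile; overnight exposure to compound and PED6 before scoring.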 The note with it: Zebrafish larvae PED6 lipid processing, fluorescence scoring; screened at 20 µM (by protocol). A digest of the protocol: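 Test system – live zebrafish larvae aged 5-7 days, whole organism · Buffer or medium – E3 fish medium · Reagent – quenched phospholipase substrate PED6, 100 nM final, ingested by larvae · Doses – 20 µM single dose · Incubation – overnight compound and PED6 incubation · Technique – visual fluorescence microscopy scoring of gall bladder, gut · Read-out basis – visual per-well fluorescence inhibition score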

A short description of experiment [9]: loss of swimming-algae plug formation – whole organism, Chlamydomonas reinhardtii, WT vs cilia-less mutant, absorbance, 96-well, primary screen (AID 463189;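 active means inhibition at or above 50% relative to wild type and mutant plate controls; inactive means inhibition below 50%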;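 further: 0% = wild type cc124 cells in DMSO and 100% = ciliumless bld1 mutant cells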). The note with it: Chlamydomonas reinhardtii gravitaxis, OD600 absorbance, 2 days; at 10 µM; stronger effect = higher value.
The mark [10] stands for this setting: measured here: cell density z-score.
Where [11] appears, read: measured here: nuclear c-Myc green intensity z-score.
Setting [12] is: measured here: nuclear pErk red intensity z-score, stronger effect = higher value.

Usually inhibition stands for the drop in the measured response relative to a control, in per cent.

Each structure is given as a SMILES string. Calls of active or inactive are those of the source.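 How the source made its calls, unless noted: active means a full or partial loss of lipid-probe fluorescence in the fish gall bladder, intestine or both, judged by eye; inactive means no fluorescence loss, or compound toxic to the fish.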

Sequence of Dual specificity protein phosphatase 6 (Homo sapiens) (Q16828 whole entry, looked up): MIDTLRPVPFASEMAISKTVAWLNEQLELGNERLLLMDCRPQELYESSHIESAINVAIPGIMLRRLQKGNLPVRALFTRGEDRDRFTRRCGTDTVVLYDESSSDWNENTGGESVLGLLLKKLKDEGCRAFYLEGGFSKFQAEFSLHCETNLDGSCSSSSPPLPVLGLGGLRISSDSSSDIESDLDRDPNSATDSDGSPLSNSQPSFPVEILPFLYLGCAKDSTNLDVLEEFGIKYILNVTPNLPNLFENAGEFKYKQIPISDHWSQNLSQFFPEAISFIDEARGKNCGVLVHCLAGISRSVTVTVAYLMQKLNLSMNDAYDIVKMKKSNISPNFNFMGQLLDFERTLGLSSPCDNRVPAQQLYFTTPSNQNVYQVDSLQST
Sequence of Voltage-gated potassium channel subunit beta-2 (Rattus norvegicus) (P62483 whole entry, looked up): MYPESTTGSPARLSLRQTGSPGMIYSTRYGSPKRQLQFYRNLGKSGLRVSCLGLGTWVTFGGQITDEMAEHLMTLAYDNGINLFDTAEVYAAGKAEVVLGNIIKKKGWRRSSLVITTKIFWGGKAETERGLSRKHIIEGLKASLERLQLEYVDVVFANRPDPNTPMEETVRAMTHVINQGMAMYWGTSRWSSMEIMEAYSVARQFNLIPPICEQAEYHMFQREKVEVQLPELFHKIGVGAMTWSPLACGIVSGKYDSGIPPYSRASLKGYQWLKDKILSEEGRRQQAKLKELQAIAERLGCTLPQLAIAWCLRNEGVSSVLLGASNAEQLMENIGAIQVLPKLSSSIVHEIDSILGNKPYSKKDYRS
Sequence of Muscarinic acetylcholine receptor M4 (Homo sapiens) (P08173 whole entry, looked up): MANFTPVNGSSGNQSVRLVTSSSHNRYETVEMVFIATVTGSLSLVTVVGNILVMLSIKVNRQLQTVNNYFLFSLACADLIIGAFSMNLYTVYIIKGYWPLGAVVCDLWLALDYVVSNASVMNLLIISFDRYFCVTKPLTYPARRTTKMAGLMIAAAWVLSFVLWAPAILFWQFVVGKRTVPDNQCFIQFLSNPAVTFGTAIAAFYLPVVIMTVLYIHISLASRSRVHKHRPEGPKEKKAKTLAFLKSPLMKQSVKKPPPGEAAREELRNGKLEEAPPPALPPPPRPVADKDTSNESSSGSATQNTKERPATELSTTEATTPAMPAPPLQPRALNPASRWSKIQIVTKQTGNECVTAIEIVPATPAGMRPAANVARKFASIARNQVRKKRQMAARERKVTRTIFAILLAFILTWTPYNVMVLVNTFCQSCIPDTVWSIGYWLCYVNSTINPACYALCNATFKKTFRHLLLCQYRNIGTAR

Turning to `Cc1cc(/C=N/n2cnnc2)c(C)n1-c1ccc2c(c1)OCO2`, the cell count in experiment [1] came out at 374. Moreover, the inhibition is 0.6% (inactive) in experiment [1], -13.7% (inactive) in [2], 14% (inactive) in [4] and -15.4% (inactive) in experiment [9]. In addition, the nuclei count in [2] came out at 97.4%. Also, the z-score was -1.04 in [3] (setting [10]), 0.298 in experiment [3] (setting [11]) and 0.807 in [3] (setting [12]). Besides, the figures for the fluorescence slope in [5] and in experiment [7] were -0.569 (inactive) and 0.00571 (inactive), respectively. Moreover, in [6], the NADPH fluorescence slope is -6.1e-05 (inactive). Moreover, the molecule was called inactive in experiment [8].
Take `C=CCn1c(=O)c(C(=O)NCCN(CC)CC)c(O)c2ccccc21`: the cell count in experiment [1] stood at 560. For the same molecule, the inhibition was 0% (inactive) in experiment [1], -97% (inactive) in experiment [2], 27.8% (inactive) in [4] and 42.6% (inactive) in [9]. In experiment [2], this molecule showed a nuclei count of 170%. Besides, the results for the z-score in experiment [3] (setting [10]), in [3] (setting [11]) and in [3] (setting [12]) were 1.11, -0.484 and 1.3, respectively. Moreover, the fluorescence slope in [5] is -0.368 (inactive); in [7], 0.00442 (inactive). Moreover, the NADPH fluorescence slope in [6] was -2.4e-05 (inactive). In addition, the molecule was classed as inactive in experiment [8].
With `Cc1cc2c(C)nc(Cc3ccccc3)nc2o1`, in [1], the cell count came out at 561. The inhibition in experiment [1] was -5.5% (inactive); in experiment [2], -85.6% (inactive); in [4] it was 11.9% (inactive); in experiment [9], 16.9% (inactive). In experiment [2], this molecule displayed a nuclei count of 149%. For the same molecule, the z-score in experiment [3] (setting [10]) is -0.156; in experiment [3] (setting [11]), 0.673; in experiment [3] (setting [12]), 0.277. For the same molecule, the figures for the fluorescence slope in [5] and in experiment [7] were -0.438 (inactive) and 0.00471 (inactive), respectively. Further, the NADPH fluorescence slope in [6] was -7.2e-05 (inactive). Also, the result in experiment [8] was inactive.
As for `Cc1sc(-n2c(C)ccc2C)c(C#N)c1C`, the cell count in experiment [1] came out at 411. For the same molecule, the inhibition was -2% (inactive) in experiment [1], -11.7% (inactive) in experiment [2], 7.73% (inactive) in experiment [4] and -3.1% (inactive) in experiment [9]. The same molecule gave a nuclei count in experiment [2] of 144%. The figures for the z-score in [3] (setting [10]), in experiment [3] (setting [11]) and in [3] (setting [12]) were -1.09, -0.0847 and 1.07, respectively. Also, the fluorescence slope in experiment [5] was -0.505 (inactive); in experiment [7], 0.00469 (inactive). Also, the NADPH fluorescence slope in [6] was -9.6e-05 (inactive). Also, in [8], the molecule was classed as inactive.
With `COc1ccc2[nH]cc(C(=O)CN(C)CCc3ccc(OC)c(OC)c3)c2c1`, the cell count in experiment [1] was determined as 516. In addition, the inhibition in experiment [1] was -15.4% (inactive); in experiment [2], -59.5% (inactive); in [4], -14.6% (inactive); in experiment [9] it was -1.18% (inactive). Moreover, the nuclei count in experiment [2] is 137%. The z-score in experiment [3] (setting [10]) is 0.922; in [3] (setting [11]), -0.876; in experiment [3] (setting [12]) it was 1.1. In addition, the fluorescence slope in experiment [5] was -0.476 (inactive); in [7] it was 0.00394 (inactive). Moreover, the NADPH fluorescence slope in experiment [6] is -7.3e-05 (inactive). For the same molecule, the molecule was called inactive in experiment [8].
For the molecule `CC1CCN(c2[nH]c(=S)c(C#N)c3c2CCCC3)CC1`, the cell count in experiment [1] was 383. Moreover, the inhibition was -5.9% (inactive) in experiment [1], -5.3% (inactive) in [2], 1.42% (inactive) in experiment [4] and 19.3% (inactive) in experiment [9]. Also, the nuclei count in experiment [2] worked out at 140%. For the same molecule, the z-score in [3] (setting [10]) was 0.378; in experiment [3] (setting [11]), -0.606; in experiment [3] (setting [12]), 1.46. Moreover, the figures for the fluorescence slope in experiment [5] and in experiment [7] were -0.469 (inactive) and 0.00501 (inactive), respectively. Besides, the NADPH fluorescence slope in experiment [6] is -0.000131 (inactive). For the same molecule, the outcome in experiment [8] was inactive.
On to `CC1(C)Cc2c(c(N3CCCCC3)[nH]c(=S)c2C#N)CS1`, for which, in [1], the cell count was determined as 574. The inhibition in [1] was -7.8% (inactive); in [2], -103% (inactive); in experiment [4], -10.6% (inactive); in experiment [9], 12.9% (inactive). In [2], this molecule came in with a nuclei count of 151%. Besides, the z-score in experiment [3] (setting [10]) is -0.509; in experiment [3] (setting [11]), -1.94; in [3] (setting [12]), 0.0392. For the same molecule, the fluorescence slope in [5] is -0.479 (inactive); in [7], 0.00629 (inactive). In addition, in [6], the NADPH fluorescence slope is -0.000148 (inactive). Moreover, the molecule was classed as inactive in experiment [8].
Consider `CCN(CC)C(=O)CSc1nc2ccccc2c(=O)n1CC1CCCCC1`, for which the cell count in experiment [1] is 355. Also, the inhibition is -2.2% (inactive) in experiment [1], 4% (inactive) in experiment [2], 1.42% (inactive) in experiment [4] and 7.22% (inactive) in [9]. Besides, the nuclei count in [2] is 108%. Moreover, the z-score was -1.94 in [3] (setting [10]), 0.923 in [3] (setting [11]) and -0.374 in [3] (setting [12]). Further, the fluorescence slope in experiment [5] is -0.484 (inactive); in experiment [7] it was 0.00498 (inactive). In addition, the NADPH fluorescence slope in experiment [6] is 5.7e-06 (inactive). Besides, in experiment [8], the call was inactive.
For the molecule `N#Cc1nc(-c2cccs2)oc1NCc1ccccc1`, the cell count in experiment [1] was 712. The inhibition in [1] was 0.5% (inactive); in experiment [2], -23.3% (inactive); in experiment [4], -7.67% (inactive); in experiment [9] it was 7.94% (inactive). In experiment [2], this molecule displayed a nuclei count of 148%. For the same molecule, the z-score in [3] (setting [10]) came out at 0.919; in experiment [3] (setting [11]), 1.11; in experiment [3] (setting [12]), 0.281. Besides, the fluorescence slope is -0.329 (inactive) in experiment [5] and 0.00659 (inactive) in experiment [7]. For the same molecule, the NADPH fluorescence slope in [6] is -2.5e-05 (inactive). Besides, the molecule was classed as inactive in experiment [8].
With `Cn1c(NCc2ccccc2)nc2c1c(=O)n(Cc1ccccc1)c(=O)n2C`, the cell count in experiment [1] turned out to be 694. For the same molecule, the inhibition is -5.5% (inactive) in [1], -54.8% (inactive) in experiment [2], 5.95% (inactive) in experiment [4] and 6.49% (inactive) in experiment [9]. For the same molecule, the nuclei count in [2] came out at 172%. The z-score is 0.899 in experiment [3] (setting [10]), -0.674 in experiment [3] (setting [11]) and 1.21 in [3] (setting [12]). For the same molecule, the fluorescence slope in [5] is -0.461 (inactive); in experiment [7], 0.00535 (inactive). Also, in [6], the NADPH fluorescence slope is -8.2e-05 (inactive). Further, the molecule was classed as inactive in experiment [8].
With `CCN1CCc2c(C#N)c(N3CCCCC3)nc(N3CCOCC3)c2C1`, the cell count in experiment [1] came out at 567. The inhibition in experiment [1] is -7.1% (inactive); in experiment [2] it was -95.8% (inactive); in experiment [4], -2.09% (inactive); in experiment [9] it was 20.3% (inactive). The molecule also showed a nuclei count in [2] of 149%. Besides, the z-score was 0.15 in experiment [3] (setting [10]), -1.22 in [3] (setting [11]) and 1.09 in [3] (setting [12]). Further, the fluorescence slope is -0.46 (inactive) in experiment [5] and 0.00491 (inactive) in experiment [7]. Further, the NADPH fluorescence slope in [6] was -7.6e-05 (inactive). The outcome in [8] was inactive.
For the molecule `CCOC(=O)C1CCCN(c2nc3ccccc3nc2C(C#N)C(=O)OC(C)COC)C1` (centres undefined), the cell count in experiment [1] came to 683. The inhibition in [1] is -5.4% (inactive); in experiment [2] it was -63% (inactive); in experiment [4], -5.81% (inactive); in [9], 23.6% (inactive). The nuclei count in experiment [2] is 204%. Moreover, the z-score in [3] (setting [10]) is -1; in [3] (setting [11]) it was 0.049; in experiment [3] (setting [12]), 0.811. Further, the fluorescence slope in [5] is -0.495 (inactive); in experiment [7], 0.00181 (inactive). For the same molecule, the NADPH fluorescence slope in experiment [6] is -0.000103 (inactive). Moreover, the outcome in experiment [8] was inactive.
As to `C=CCn1c(C2CC(=O)N(c3ccc(C)cc3)C2)nc2ccccc21` (centres undefined), the cell count in experiment [1] worked out at 591. Moreover, the inhibition in [1] was -13.7% (inactive); in [2] it was 47.4% (inactive); in [4], -2.29% (inactive); in experiment [9] it was 2% (inactive). Moreover, in [2], the nuclei count worked out at 177%. The results for the z-score in experiment [3] (setting [10]), in experiment [3] (setting [11]) and in experiment [3] (setting [12]) were -1.26, -0.0771 and 0.981, respectively. Also, the fluorescence slope was -0.467 (inactive) in experiment [5] and 0.00532 (inactive) in experiment [7]. Moreover, the NADPH fluorescence slope in [6] is -0.00019 (inactive). For the same molecule, the molecule was called inactive in [8].
